Experimental data from ChEMBL document CHEMBL1153083, “Antiprotozoal, anticancer and antimicrobial activities of dihydroartemisinin acetal dimers and monomers” (Bioorg Med Chem, 2009).
Activity calls are given as the source filed them. The rule behind the calls is not given here.

Experiments:
[1] = test system: Plasmodium falciparum; test: Antiplasmodial activity against Plasmodium falciparum D6 infected in RBCs by parasitic LDH release assay; type: functional, organism-based
Summary of the method: (§1)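 Infected erythrocytes at 2% parasitemia and 2% hematocrit, in RPMI 1640 with 10% human serum and amikacin 60 μg/mL, were exposed to serial dilutions under N2/O2/CO2 (90:5:5) at 37°C for 72 h. LDH was read with Malstat reagent (30 min), then NBT/PES in the dark (60 min), stopped with 5% acetic acid, at 650 nm. IC50 came from percent growth dose-response curves.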

[2] = Selectivity index, ratio of TC50 for african green monkey (Cercopithecus aethiops) Vero cells to IC50 for Plasmodium falciparum D6; type: toxicity, cell-based
[3] = test system: Plasmodium falciparum; test: Antiplasmodial activity against Plasmodium falciparum W2 infected in RBCs by parasitic LDH release assay; type: functional, organism-based; summary of the method: as §1
[4] = Selectivity index, ratio of TC50 for african green monkey (Cercopithecus aethiops) Vero cells to IC50 for Plasmodium falciparum W2; type: toxicity, cell-based
[5] = Toxicity against african green monkey Vero cells; type: cell-based; settings: chlorocebus sabaeus
Summary of the method: (§2)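 Cells seeded at 25,000 per well and incubated 24 h, then exposed to samples for 48 h. Viable cells were counted by neutral red, with DMSO as vehicle control. IC50 or TC50 values were derived from logarithmic plots of growth inhibition versus concentration.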

[6] = test system: Leishmania donovani; test: Antileishmanial activity against Leishmania donovani promastigotes after 48 hrs by alamar blue assay; type: functional, organism-based; settings: for IC50: read-out: IC50
[7] = test system: SK-MEL; test: Cytotoxicity against human SK-MEL cells after 48 hrs by neutral red assay; type: functional, cell-based; summary of the method: as §2
[8] = test system: KB; test: Cytotoxicity against human KB cells after 48 hrs by neutral red assay; type: functional, cell-based; summary of the method: as §2
[9] = test system: BT-549; test: Cytotoxicity against human BT549 cells after 48 hrs by neutral red assay; type: functional, cell-based; summary of the method: as §2
[10] = test system: SK-OV-3; test: Cytotoxicity against human SKOV3 cells after 48 hrs by neutral red assay; type: functional, cell-based; settings: sk-ov-3; summary of the method: as §2
[11] = test system: Vero; test: (§3) Toxicity against african green monkey Vero cells after 48 hrs by neutral red assay; type: cell-based; settings: chlorocebus sabaeus, vero, 48 h; summary of the method: as §2
[12] = Toxicity against pig LLC-PK11 cells after 48 hrs by neutral red assay; type: cell-based, Sus scrofa; settings: for CC50 at 48 h: LLC-PK11 cells, read-out: TC50; for TC50: llc-pk11, 48 h; summary of the method: as §2
[13] = test system: Candida albicans; test: Antifungal activity against Candida albicans ATCC 90028 by modified CLSI/NCCLS method; type: functional, organism-based
[14] = test system: Nakaseomyces glabratus; test: Antifungal activity against Candida glabrata ATCC 90030 by modified CLSI/NCCLS method; type: functional, organism-based
[15] = test system: Pichia kudriavzevii; test: Antifungal activity against Candida krusei ATCC 6258 by modified CLSI/NCCLS method; type: functional, organism-based
[16] = test system: Cryptococcus neoformans; test: Antifungal activity against Cryptococcus neoformans ATCC 90113 by modified CLSI/NCCLS method; type: functional, organism-based
[17] = test system: Aspergillus fumigatus; test: Antifungal activity against Aspergillus fumigatus ATCC 90906 by modified CLSI/NCCLS method; type: functional, organism-based
[18] = test system: Staphylococcus aureus; test: Antibacterial activity against Staphylococcus aureus ATCC 29213 by modified CLSI/NCCLS method; type: functional, organism-based
[19] = test system: Staphylococcus aureus; test: Antibacterial activity against methicillin-resistant Staphylococcus aureus ATCC 43300 by modified CLSI/NCCLS method; type: functional, organism-based
[20] = test system: Escherichia coli; test: Antibacterial activity against Escherichia coli ATCC 35218 by modified CLSI/NCCLS method; type: functional, organism-based
[21] = test system: Pseudomonas aeruginosa; test: Antibacterial activity against Pseudomonas aeruginosa ATCC 27853 by modified CLSI/NCCLS method; type: functional, organism-based
[22] = test system: Mycobacterium intracellulare; test: Antibacterial activity against Mycobacterium intracellular ATCC 23068 by Franzblau method; type: functional, organism-based
[23] = as §3; type: cell-based; settings: chlorocebus sabaeus, Vero cells; read-out: TC50; summary of the method: as §2
[24] = Candida albicans, ATCC 90028, read-out: IC50
[25] = Pichia kudriavzevii, ATCC 6258, read-out: IC50
[26] = Aspergillus fumigatus, ATCC 90906, read-out: IC50
[27] = Escherichia coli, ATCC 35218, read-out: IC50
[28] = Homo sapiens, SK-MEL, 48 h, read-out: IC50
[29] = Homo sapiens, KB, 48 h, read-out: IC50
[30] = Homo sapiens, BT-549, 48 h, read-out: IC50
[31] = Nakaseomyces glabratus, ATCC 90030, read-out: IC50
[32] = Mycobacterium intracellulare, ATCC 23068, read-out: IC50

SMILES	IC50 [1]	selectivity ratio [2]	IC50 [3]	selectivity ratio [4]	CC50 [5]	IC90 ([6]; Leishmania donovani, 48 h)	IC50 ([6]; Leishmania donovani, 48 h)	IC50 ([7]; sk-mel)	IC50 ([8]; kb)	IC50 ([9]; bt-549)	IC50 [10]	TC50 [11]	CC50 at 48 h [12]	IC50 [13, 24]	IC50 [16]	IC50 [17]	IC50 [18]	IC50 [19]	IC50 [21]	IC50 [22]	further results
C[C@H]1[C@@H](OCC(=O)CO)O[C@@H]2O[C@@]3(C)CC[C@H]4[C@H](C)CC[C@@H]1[C@@]24OO3	0.0079 µM	> 1700	0.007 µM	> 1900	> 13.3 µM	112 µM	25.8 µM	Not Active	Not Active	Not Active	Not Active	Not Active	20.8 µM	> 56.1 µM	6.48 µM	Not Active	Not Active	Not Active	Not Active	Not Active	IC50 [14]: Not Active; IC50 [15, 25]: > 56.1 µM; IC50 [20]: Not Active
C[C@H]1[C@@H](OC[C@@H](O)[C@@H](O)CO[C@H]2O[C@@H]3O[C@@]4(C)CC[C@H]5[C@H](C)CC[C@@H]([C@H]2C)[C@@]35OO4)O[C@@H]2O[C@@]3(C)CC[C@H]4[C@H](C)CC[C@@H]1[C@@]24OO3 (relative stereo)	0.0067 µM	> 1080	0.0052 µM	> 1400	> 7.26 µM	22.9 µM		Not Active	Not Active	Not Active	Not Active	Not Active		6.11 µM	1.22 µM			Not Active	Not Active	Not Active	TC50 [12]: Not Active; IC50 [17, 26]: 30.5 µM; IC50 [20, 27]: 15.3 µM
C[C@H]1[C@@H](OC[C@@H]2O[C@@H]2CO[C@H]2O[C@@H]3O[C@@]4(C)CC[C@H]5[C@H](C)CC[C@@H]([C@H]2C)[C@@]35OO4)O[C@@H]2O[C@@]3(C)CC[C@H]4[C@H](C)CC[C@@H]1[C@@]24OO3 (relative stereo)	0.0455 µM	> 164	0.0471 µM	> 159	> 7.47 µM	47.1 µM	3.9 µM				Not Active		0.68 µM	> 31.4 µM	31.4 µM		Not Active	Not Active		Not Active	IC50 [7, 28]: 0.22 µM; IC50 [8, 29]: 0.47 µM; IC50 [9, 30]: 0.3 µM; CC50 at 48 h [23]: > 1.57 µM; IC50 [14, 31]: > 31.4 µM; IC50 [15]: Not Active; IC50 [17, 26]: > 31.4 µM; IC50 [20]: Not Active; IC50 ([21]; Pseudomonas aeruginosa, ATCC 27853, read-out: IC50): > 31.4 µM
C[C@H]1[C@@H](OCC[C@@H](CO[C@H]2O[C@@H]3O[C@@]4(C)CC[C@H]5[C@H](C)CC[C@@H]([C@H]2C)[C@@]35OO4)O[C@H]2O[C@@H]3O[C@@]4(C)CC[C@H]5[C@H](C)CC[C@@H]([C@H]2C)[C@@]35OO4)O[C@@H]2O[C@@]3(C)CC[C@H]4[C@H](C)CC[C@@H]1[C@@]24OO3	0.298 µM	18	0.243 µM	22	5.25 µM	44.2 µM	5 µM				Not Active		0.07 µM		16.6 µM	Not Active	Not Active	Not Active	Not Active		IC50 [7, 28]: 0.24 µM; IC50 [8, 29]: 0.11 µM; IC50 [9, 30]: 0.06 µM; CC50 at 48 h [23]: > 1.1 µM; IC50 [13]: Not Active; IC50 [14]: Not Active; IC50 [15]: Not Active; IC50 [20]: Not Active; IC50 [22, 32]: > 22.1 µM
C[C@H]1[C@@H](OCC[C@H](O)CO[C@H]2O[C@@H]3O[C@@]4(C)CC[C@H]5[C@H](C)CC[C@@H]([C@H]2C)[C@@]35OO4)O[C@@H]2O[C@@]3(C)CC[C@H]4[C@H](C)CC[C@@H]1[C@@]24OO3	0.0438 µM	> 170	0.0454 µM	> 164	> 7.45 µM	9.4 µM	2.5 µM				Not Active		0.1 µM	10.2 µM	1.6 µM				Not Active		IC50 [7, 28]: 0.24 µM; IC50 [8, 29]: 0.16 µM; IC50 [9, 30]: 0.08 µM; CC50 at 48 h [23]: > 1.57 µM; IC50 [14, 31]: > 31.3 µM; IC50 [15, 25]: > 31.3 µM; IC50 [17, 26]: 5.24 µM; IC50 ([18]; Staphylococcus aureus, ATCC 29213, read-out: IC50): 16.5 µM; IC50 ([19]; Staphylococcus aureus, ATCC 43300, read-out: IC50): > 31.3 µM; IC50 [20, 27]: 13.6 µM; IC50 [22, 32]: > 31.3 µM
C[C@H]1[C@@H](Oc2cccc(N[C@@H]3[C@H](C)O[C@@H]4O[C@@]5(C)CC[C@H]6[C@H](C)CC[C@@H]3[C@@]46OO5)c2)O[C@@H]2O[C@@]3(C)CC[C@H]4[C@H](C)CC[C@@H]1[C@@]24OO3	0.0058 µM	> 1290	0.0059 µM	> 1250	> 7.41 µM	62.3 µM	24.9 µM	Not Active	Not Active	Not Active	Not Active	Not Active			0.16 µM	Not Active		Not Active	Not Active	Not Active	TC50 [12]: Not Active; IC50 [13]: Not Active; IC50 [20, 27]: 8.57 µM
C[C@H]1[C@@H](OC/C=C\CO)O[C@@H]2O[C@@]3(C)CC[C@H]4[C@H](C)CC[C@@H]1[C@@]24OO3	0.0062 µM	> 2160	0.0076 µM	> 1760	> 13.4 µM		42.3 µM	Not Active	Not Active	Not Active	Not Active	Not Active			0.56 µM	Not Active		Not Active	Not Active	Not Active	IC90 [6]: inactive; TC50 [12]: Not Active; IC50 [13]: Not Active; IC50 [20]: Not Active
C[C@H]1[C@@H](OCc2cc(O)cc(O)c2)O[C@@H]2O[C@@]3(C)CC[C@H]4[C@H](C)CC[C@@H]1[C@@]24OO3	0.0209 µM	> 560	0.0207 µM	> 567	> 11.7 µM	24.6 µM	5.7 µM	Not Active	Not Active	Not Active	Not Active	Not Active	2.46 µM		18.6 µM	Not Active	Not Active	Not Active	Not Active		IC50 [13]: Not Active; IC50 [14]: Not Active; IC50 [15]: Not Active; IC50 [20, 27]: 48.6 µM; IC50 [22, 32]: > 49.2 µM
